Tests used:
[1] = system: Rho/MRTF/SRF-mediated gene transcription (SRE.L); assay: Gα12-stimulated SRE.L luciferase reporter assay in PC3 cells; type: cell-based; settings: for IC50: Homo sapiens, PC-3, read-out: SRE.L IC50; for SRE.L activity: Table 2 sidechain SAR, PC3 cells
Procedure, shortened: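 PC-3 cells plated at 20,000/well in DMEM with 10% FBS. Next day they were lipofected with 56 ng SRE.L luciferase reporter plus 2 ng/well Gα12 Q231L or pcDNA. After 4 h, medium was switched to 0.5% FBS DMEM, and compound or DMSO was added overnight. Viability was then read by WST-1 (450 nm), and cells were lysed for luciferase. Mean of n = 3.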

[2] = system: Rho/MRTF/SRF-mediated gene transcription (SRE.L); assay: SRE.L luciferase reporter assay, cell line not stated; type: cell-based; settings: for SRE.L activity: Figure 3, heterocycle and carboxylic acid replacements
Procedure, shortened: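 Gα12-stimulated SRE.L luciferase reporter in transiently transfected PC-3 or HEK293T cells. PC-3 format: 20,000 cells/well in 10% FBS/DMEM, next day co-transfected with SRE.L luciferase reporter plus Gα12 Q231L or empty pcDNA (Lipofectamine 2000). After 4 h, switched to 0.5% FBS/DMEM with test compound or DMSO overnight. WST-1 viability read at 450 nm, then lysis and luciferase read.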

[3] = system: Rho/MRTF/SRF-mediated gene transcription (SRE.L); assay: Gα12-stimulated SRE.L luciferase reporter assay in HEK293T cells; type: cell-based; settings: for SRE.L activity: Figure 4, HEK293T cells, analogs with modified thioether
CTGF gene expression = assay: qPCR for LPA-stimulated expression of CTGF in primary dermal fibroblasts; type: cell-based, human; settings: for Effect on CTGF gene expression: then LPA 1 h, primary human dermal fibroblasts
cells of the SRE.L assay = assay: Cytotoxicity in the SRE.L assay determined by CellTiter-Fluor; type: cell-based
[4] = system: bleomycin-induced lung fibrosis; settings: mice, dose of 300 mg/kg; cited from earlier work
[5] = Pharmacokinetic studies in mice; type: in vivo, female CD-1 mice; settings: mouse, IV
Procedure, shortened: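 Female CD-1 mice were dosed iv and/or po, with compound in 15% DMSO/15% PEG-400/70% PBS (v/v). Blood (50 μL) was sampled at 0.5, 2, 4 and 7 h, and plasma was frozen at -80 °C. Plasma levels were measured by a validated LC–MS/MS method. Parameters were derived non-compartmentally.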

[6] = system: bleomycin-induced dermal fibrosis; assay: Bleomycin-induced dermal fibrosis in mice; type: in vivo, mouse
[7] = system: bleomycin-induced dermal fibrosis; settings: mice; cited from earlier work
[8] = Cytotoxicity in the SRE.L assay determined by CellTiter-Fluor; type: cell-based; settings: human, cells of the SRE.L assay

## CNC(=O)CCSc1nnc(-c2ccc(Cl)cc2Cl)o1 [compound 9, 3-((5-(2,4-dichlorophenyl)-1,3,4-oxadiazol-2-yl)thio)-N-methylpropanamide]
[1]
  IC50: > 100000 nM
  SRE.L activity: unsuccessful

## O=C(O)CCCCSc1nnc(-c2ccc(Cl)cc2Cl)o1 [8r, 5-((5-(2,4-dichlorophenyl)-1,3,4-oxadiazol-2-yl)thio)pentanoic acid]
[1]
  IC50: 43 nM

## O=C(O)CCSc1nnc(-c2cccnc2)o1 [compound 22]
[2]
  SRE.L activity: complete loss in activity

## O=C(O)CSc1nnc(-c2ccc(Cl)cc2Cl)o1 [8p]
[1]
  IC50: > 100000 nM
  SRE.L activity: activity was completely lost

## O=C(O)CCSc1nnc(-c2ccncc2)o1 [compound 23]
[2]
  SRE.L activity: complete loss in activity

## O=C(O)CCCS(=O)(=O)c1nnc(-c2ccc(Cl)cc2Cl)o1 [compound 21, 4-((5-(2,4-dichlorophenyl)-1,3,4-oxadiazol-2-yl)sulfonyl)butanoic acid]
[3]
  SRE.L activity: activity was lost

## O=C(O)CCCc1nnc(-c2ccc(Cl)cc2Cl)o1 [compound 29]
[3]
  SRE.L activity: almost complete loss in activity

## Cc1ccc(=O)n(-c2ccccc2)c1 [Pirfenidone, reference compound]
[2]; read-out: SRE.L assay IC50
  IC50: > 100 µM
CTGF gene expression; at 10^−5 M
  CTGF expression, % control: 91 % control
Cells of the SRE.L assay; CellTiter-Fluor
  Concentration above which cytotoxic: > 100 µM
[4]
  Effect on bleomycin-induced lung fibrosis: attenuate bleomycin-induced lung fibrosis

## O=C(O)CCCOc1nnc(-c2ccc(Cl)cc2Cl)o1 [compound 11, 4-((5-(2,4-dichlorophenyl)-1,3,4-oxadiazol-2-yl)oxy)butanoic acid]
[3]
  SRE.L activity: almost complete loss in activity

## O=C(O)CSCc1nnc(-c2ccc(Cl)cc2Cl)o1 [compound 13, 2-(((5-(2,4-dichlorophenyl)-1,3,4-oxadiazol-2-yl)methyl)thio)acetic acid]
[3]
  SRE.L activity: almost complete loss in activity

## CCOC(=O)CCSc1nnc(-c2ccc(Cl)cc2Cl)o1 [compound 6, Ethyl 3-((5-(2,4-dichlorophenyl)-1,3,4-oxadiazol-2-yl)thio)propanoate]
[1]
  SRE.L activity: maintained activity

## O=C(O)CCCSc1nnc(-c2ccc(Cl)cc2Cl)o1 [8q, 4-((5-(2,4-dichlorophenyl)-1,3,4-oxadiazol-2-yl)thio)butanoic acid]
[5]
  clearance rate relative to 8j: ~3 fold

## O=C(O)CCCSc1nnc(-c2ccc(C3CC3)cc2Cl)o1 [19f, 4-((5-(2-chloro-4-cyclopropylphenyl)-1,3,4-oxadiazol-2-yl)thio)butanoic acid]
[3]; Me replaced by c-Pr
  Improvement in SRE.L potency relative to 8s: 100 fold
[6]; 3 and 10 mg/kg PO, both doses, 14 days
  Bleomycin-induced dermal fibrosis: significantly reduced bleomycin-induced dermal fibrosis
[6]; bleomycin-induced dermal fibrosis
  In vivo potency relative to 8j: at least 3 fold
[1]
  IC50: 0.0012 nM
CTGF gene expression; 48 h pre-treatment
  Effect on CTGF gene expression: neither 8j nor 19f had any significant effect
CTGF gene expression; 72 h pre-treatment
  Potency on CTGF gene expression relative to 8j: ~ 100 x
  Effect on CTGF gene expression: dose-dependently reduced CTGF gene expression

## c1ccc(-c2nnc(SCCC3OCCCO3)o2)cc1 [compound 28]
[2]
  SRE.L activity: abolished activity

## COC(=O)c1ccc2c(c1)NC(=O)/C2=C(\Nc1ccc(N(C)C(=O)CN2CCN(C)CC2)cc1)c1ccccc1 [Nintedanib]
[7]
  Minimum dose effective at preventing bleomycin-induced dermal thickness: 30 mg/kg/day
CTGF gene expression; at 10^−5 M
  Cytotoxicity in the CTGF assay: cytotoxic
CTGF gene expression; at 10^−6 M
  CTGF expression, % of DMSO control: 45 % of DMSO control
Cells of the SRE.L assay; at 10 uM
  Cytotoxicity: some cytotoxicity
[8]
  IC50: < 30 µM

## O=C(O)CCCSc1nnc(-c2ccc(Br)cc2Cl)o1 [8x, 4-((5-(4-bromo-2-chlorophenyl)-1,3,4-oxadiazole-2-yl)thio)butanoic acid]
[3]; 4-Cl replaced by 4-Br
  Improvement in SRE.L activity relative to 8q: 10 fold

## O=C(O)CCSc1nnc(-c2ccc(Cl)cc2Cl)o1 [8j, 3-((5-(2,4-dichlorophenyl)-1,3,4-oxadiazol-2-yl)thio)propanoic acid]
[6]; 10 mg/kg PO, 14 days
  Bleomycin-induced fibrotic effects (dermal thickness and hydroxyproline content) vs bleomycin/vehicle control: significant effects
[6]; 0.1, 1 and 10 mg/kg/day by oral gavage, 14 days
  Bleomycin-induced fibrotic effects (dermal thickness and hydroxyproline content): dose-dependently reduce
CTGF gene expression; 48 h pre-treatment
  Effect on CTGF gene expression: neither 8j nor 19f had any significant effect
CTGF gene expression; 72 h pre-treatment
  Effect on CTGF gene expression: dose-dependently reduced CTGF gene expression

## Cc1occc1-c1nnc(SCCC(=O)O)o1 [compound 24]
[2]
  SRE.L activity: complete loss in activity
